Our source for the inhibition, inhibition of growth and IC50 values is ChEMBL document CHEMBL2346519, “Substituted indolin-2-ones as p90 ribosomal S6 protein kinase 2 (RSK2) inhibitors: Molecular docking simulation and structure-activity relationship analysis” (Bioorg Med Chem, 2013).

Experiment [1] addresses T1, Ribosomal protein S6 kinase alpha-3 (Homo sapiens, UniProt P51812). Nature of the experiment: Inhibition of RSK2 (unknown origin) using AKRRRLSSLRA as substrate at 10 uM after 60 mins by fluorescence assay relative to control.
In experiment [2] the test system is PC-3. Put plainly: Cytotoxicity against human PC3 cells assessed as growth inhibition at 100 uM after 48 hrs by MTT assay relative to control. Type of experiment: functional. The note with it: PC-3, 48 h, read-out: GI. Put shortly: (§1)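 Single-concentration screen at 100 µM by 48 h MTT. MCF-7 cells were grown in DMEM plus 10% FBS and PC 3 cells in F-12K, 5 × 10^3 cells per well. After 4 h with MTT at 37 °C, formazan was dissolved in DMSO and absorbance read at 570 nm. Percent inhibition is reported.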
For orientation: Formazan colour is commonly taken as a measure of viable cells.

Experiment [3] concerns the target T1, Ribosomal protein S6 kinase alpha-3. Nature of the experiment: Inhibition of RSK2 (unknown origin) using AKRRRLSSLRA as substrate after 60 mins by fluorescence assay.
In experiment [4] the test system is MCF7. Nature of the experiment: Cytotoxicity against human MCF7 cells assessed as growth inhibition at 100 uM after 48 hrs by MTT assay relative to control. Type of experiment: functional. Particulars: MCF7, 48 h, read-out: GI. The method in brief: as §1
Experiment [5] addresses T1, Ribosomal protein S6 kinase alpha-3. Put plainly: Inhibition of RSK2 (unknown origin).
In experiment [6] the test system is MCF7. Put plainly: Cytotoxicity against human MCF7 cells assessed as growth inhibition after 48 hrs by MTT assay. Format: functional, cell-based. The note with it: MCF7, 48 h. The method in brief:
(§2)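 MCF-7 cells grown in DMEM plus 10% FBS and PC 3 cells in F-12K, both seeded at 5 × 10^3 per well. Cells were exposed to compounds at various concentrations for 48 h. MTT was then added for 4 h at 37 °C in 5% CO2, formazan was dissolved in DMSO, and absorbance was read at 570 nm. IC50 was taken from inhibition curves of three independent experiments and measured only where inhibition at 100 µM exceeded 50%.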

Experiment [7] has as its system PC-3. Put plainly: Cytotoxicity against human PC3 cells assessed as growth inhibition after 48 hrs by MTT assay. Format: functional, cell-based. The note with it: PC-3, 48 h. The method in brief:
as §2

T1 sequence (P51812 whole entry): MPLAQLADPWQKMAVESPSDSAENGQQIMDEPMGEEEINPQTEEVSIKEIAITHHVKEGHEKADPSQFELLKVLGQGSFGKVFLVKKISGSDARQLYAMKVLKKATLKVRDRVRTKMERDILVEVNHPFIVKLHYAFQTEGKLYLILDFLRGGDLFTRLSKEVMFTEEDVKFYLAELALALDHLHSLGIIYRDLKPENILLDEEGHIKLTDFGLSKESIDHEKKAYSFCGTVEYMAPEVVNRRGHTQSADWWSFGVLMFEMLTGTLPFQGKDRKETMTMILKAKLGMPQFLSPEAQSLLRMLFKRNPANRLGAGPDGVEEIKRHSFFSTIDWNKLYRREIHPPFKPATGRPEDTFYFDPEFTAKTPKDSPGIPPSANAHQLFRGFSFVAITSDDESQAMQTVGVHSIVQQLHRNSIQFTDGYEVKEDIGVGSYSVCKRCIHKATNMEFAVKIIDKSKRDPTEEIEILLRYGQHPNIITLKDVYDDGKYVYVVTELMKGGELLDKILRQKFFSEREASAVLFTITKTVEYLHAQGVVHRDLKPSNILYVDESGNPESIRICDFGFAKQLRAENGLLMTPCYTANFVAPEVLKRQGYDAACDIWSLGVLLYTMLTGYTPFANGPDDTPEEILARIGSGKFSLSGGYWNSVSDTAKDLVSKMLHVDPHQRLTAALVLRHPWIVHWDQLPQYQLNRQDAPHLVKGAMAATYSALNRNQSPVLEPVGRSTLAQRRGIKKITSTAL

One may read the inhibition as the percentage by which the read-out fell short of the control. Compound `O=C1Nc2ccc(Br)cc2/C1=N/NC(=O)c1ccco1` displayed an inhibition in experiment [1] of 11.5%.

Compound `COc1ccc(-n2c(/C=C3\C(=O)Nc4ccccc43)nc3ccc(I)cc3c2=O)cc1` yielded an inhibition in experiment [1] of 13.4%.

One may read the IC50 as the concentration at which inhibition is half-maximal. Consider `O=C1Nc2ccc(F)cc2/C1=C/c1c[nH]nc1-c1ccccc1`, for which the inhibition of growth at 100 µM in the experiment with PC-3 [2] and with MCF7 [4] was < 10% throughout. In addition, the half-maximal inhibitory concentration (IC50) in experiment [3] was determined as 8.59 µM. This compound yielded an inhibition in experiment [1] of 78.4%.

As for `O=C1Nc2ccccc2/C1=N/N=C1\CCCc2c1[nH]c1ccc(Cl)cc21`, in experiment [1], the inhibition is < 10%.

In the case of `CCc1ccc2c(c1)/C(=N\NC(=O)CSc1ccc(Cl)cc1)C(=O)N2`, the inhibition in experiment [1] is < 10%.

`O=C1Nc2ccc(Cl)cc2/C1=C/c1c[nH]nc1-c1ccccc1`: in experiment [1], the inhibition came out at 33.2%.

In the case of `CCn1c(/C=C2\C(=O)Nc3ccccc32)nc2ccccc2c1=O`, in experiment [1], the inhibition is < 10%.

`O=C1Nc2ccccc2/C1=C/c1ccco1`: the half-inhibitory concentration (IC50) in experiment [5] stood at 7.76 µM; in experiment [3], 3.47 µM; in the experiment on MCF7 [6] it was 30.1 µM. In the experiment on PC-3 [2], the inhibition of growth at 100 µM was < 10%. Moreover, in experiment [1], the inhibition stood at 69.6%.

For `CCc1cccc2c1NC(=O)/C2=C1\SC(=S)NC1=O`, the inhibition of growth at 100 µM stood at 40.9% in the experiment on PC-3 [2] and 16% with MCF7 [4]. For the same compound, the IC50 in experiment [3] was determined as 17 µM. Moreover, in experiment [1], the inhibition stood at 50.1%.

In experiment [1], `O=C1Nc2ccc(Br)cc2/C1=C/c1c[nH]nc1-c1ccccc1` showed an inhibition of 33.6%.

With `O=C1Nc2ccccc2/C1=C/c1c[nH]nc1-c1ccc(F)cc1`, the inhibition in experiment [1] came to 38.6%.

In experiment [1], `O=C1Nc2ccc(F)cc2/C1=C/c1ccc(-c2cccc(Br)c2)o1` registered an inhibition of 26.3%.

Regarding `Cn1cc(C2=C(c3cn(CCCSC(=N)N)c4ccccc34)C(=O)NC2=O)c2ccccc21` [BISINDOLYLMALEIMIDE IX], in the experiment with PC-3 [7], the IC50 amounted to 1.74 µM.

For the compound `O=C1Nc2ccc(Br)cc2/C1=C/c1ccc(-c2ccccc2Cl)o1`, in experiment [1], the inhibition stood at 22.3%.

Turning to `COc1ccc2c(c1)/C(=C\c1ccco1)C(=O)N2`, the inhibition in experiment [1] worked out at 25.6%.

Turning to `O=C1Nc2ccc(Cl)cc2/C1=C\c1ccco1`, the results for the half-maximal inhibitory concentration (IC50) (in experiment [3]; with MCF7 [6]; in the experiment on PC-3 [7]) were 2.02 µM, 14.7 µM and 23.9 µM, respectively. In experiment [1], this compound showed an inhibition of 84.8%.

As to `O=C1Nc2ccc(Br)cc2/C1=C/c1ccc(-c2cccc(Br)c2)o1`, the inhibition in experiment [1] is < 10%.

In turn, `Cc1c(Cl)ccc2c1NC(=O)/C2=C1\SC(=S)NC1=O` displayed an inhibition in experiment [1] of 39.6%.

For `Cc1cccc2c1NC(=O)/C2=C1\SC(=S)NC1=O`, the results for the inhibition of growth at 100 µM in the experiment on PC-3 [2] and with MCF7 [4] were < 10% and 41.5%, respectively. Also, half-maximal inhibition in experiment [3] (IC50) was put at 1.68 µM. For the same compound, the inhibition in experiment [1] stood at 92.4%.

Regarding `O=C1Nc2ccc(Cl)cc2/C1=C/c1ccc(-c2cccc(Br)c2)o1`, the inhibition in experiment [1] was < 10%.

For the compound `O=C1Nc2ccccc2/C1=C/c1ccc(-c2cccc(Br)c2)o1`, in experiment [1], the inhibition was 21.9%.

With `Cc1ccc(N/N=C2/C(=O)Nc3ccc(F)cc32)cc1`, the inhibition in experiment [1] turned out to be 30.1%.

In experiment [1], `O=C1Nc2ccc(Cl)cc2/C1=C/c1c[nH]nc1-c1ccc(F)cc1` gave an inhibition of 44.5%.

Take `O=C1Nc2ccc(Br)cc2/C1=N/NC(=O)c1ccc2c(c1)OCO2`: the inhibition in experiment [1] was < 10%.

Regarding `O=C1Nc2ccccc2/C1=C/c1ccc(-c2c(Cl)cc(C(F)(F)F)cc2Cl)o1`, the inhibition in experiment [1] was < 10%.

For `O=C1Nc2ccc([N+](=O)[O-])cc2/C1=C\c1ccco1`, the inhibition in experiment [1] worked out at 29.8%.

As for `O=C1Nc2ccc(Cl)cc2/C1=C1/S/C(=N\c2ccccc2)N(c2ccccc2)C1=O`, the inhibition in experiment [1] is < 10%.

In experiment [1], `O=C1Nc2ccccc2/C1=C/c1ccc(CN2C(=O)c3ccccc3C2=O)o1` yielded an inhibition of 16.5%.

With `O=C1Nc2ccc(Br)cc2/C1=C/c1c[nH]nc1-c1ccc(F)cc1`, in experiment [1], the inhibition was < 10%.

`N=C1NC(=O)/C(=C2/C(=O)Nc3cc(Cl)ccc32)S1`: the inhibition in experiment [1] stood at 18.4%.

Consider `Nc1ccc2c(c1)/C(=C\c1ccco1)C(=O)N2`, for which, in the experiment with PC-3 [2], the inhibition of growth at 100 µM is < 10%. Further, the IC50 turned out to be 2.49 µM in experiment [3] and 15.5 µM in the experiment on MCF7 [6]. This compound also returned an inhibition in experiment [1] of 100%.

Regarding `NC(=O)c1ccc(/N=C2/C(=O)Nc3ccccc32)cc1`, in experiment [1], the inhibition is < 10%.

Compound `CC(=O)NN1C(=O)/C(=C2/C(=O)Nc3ccc(C)cc32)SC1=S` registered an inhibition in experiment [1] of 41.1%.

Turning to `O=C1Nc2ccc(Cl)cc2/C1=C/c1ccc(-c2ccccc2Cl)o1`, the inhibition in experiment [1] turned out to be 32.1%.

Consider `O=C1Nc2ccc(F)cc2/C1=C/c1ccc(-c2ccccc2Cl)o1`, for which, in experiment [1], the inhibition was 17.1%.

In the case of `O=C1Nc2ccc(Br)cc2/C1=C\c1ccco1`, the half-maximal inhibitory concentration (IC50) in experiment [3] is 1.51 µM; in the experiment on MCF7 [6], 9.84 µM; with PC-3 [7], 16.9 µM. This compound had an inhibition in experiment [1] of 87.3%.

As for `O=C1Nc2ccc(Cl)cc2/C1=C/c1c[nH]nc1-c1ccc(Cl)cc1`, the inhibition in experiment [1] was < 10%.

`O=C1Nc2ccc(F)cc2/C1=C/c1c[nH]nc1-c1ccc(F)cc1`: the inhibition in experiment [1] is < 10%.

Regarding `O=C1Nc2ccccc2/C1=C/c1c[nH]nc1-c1ccccc1`, the IC50 stood at 2.72 µM in experiment [3], 8.55 µM in the experiment on MCF7 [6] and 6.19 µM in the experiment with PC-3 [7]. In experiment [1], this compound yielded an inhibition of 79.5%.

In experiment [1], `O=C1Nc2ccccc2/C1=C/c1ccc(-c2ccccc2Cl)o1` displayed an inhibition of 16.8%.
